For experiment [1], the system named is Plasmodium falciparum. Put plainly: Antiplasmodial activity against chloroquine-sensitive Plasmodium falciparum D10 after 72 hrs by LDH assay. The class given is functional, organism-based. As to conditions: D10, 72 h. An outline of the steps: (§1)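 P. falciparum grown in human A+ red cells at 5% hematocrit in RPMI 1640 with 1% AlbuMaxII, 0.01% hypoxanthine, 20 mM Hepes and 2 mM glutamine, at 37 °C under 1% O2/5% CO2/94% N2. Compounds dissolved in water or DMSO and diluted in medium. Growth read by pLDH. Values are mean ± SD of three experiments run in duplicate.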

For experiment [2], the system named is Plasmodium falciparum. The experiment is described as follows: Antiplasmodial activity against chloroquine-resistant Plasmodium falciparum W2 after 72 hrs by LDH assay. The experiment is classed as functional, organism-based. The following applies: W2, 72 h. The gist of the method:
as §1

The term IC50 denotes the midpoint of a concentration-inhibition curve. The low end stands for inhibition by little substance, the high end for a need for much substance. As for `CC(=O)O[C@@H]1C[C@H]2C(C)(C)C(=O)C=C[C@]2(C)[C@H]2CC[C@]3(C)C(=CC(=O)[C@H]3c3ccoc3)[C@@]21C` [AZADIRADIONE], the IC50 is 5.96 µM in the experiment with Plasmodium falciparum [1] and 3.4 µM in the experiment with Plasmodium falciparum [2].
For `CC(=O)O[C@@H]1C[C@H]2C(C)(C)C(=O)C=C[C@]2(C)[C@H]2CC[C@]3(C)C(=CC[C@H]3c3ccoc3)[C@@]21C` [AZADIRONE], in that order: 1.63 µM and 1.21 µM.
For `CC1(C)C(=O)C=C[C@]2(C)[C@H]3CC[C@@]4(C)[C@H](c5ccoc5)OC(=O)[C@H]5O[C@]54[C@]3(C)[C@H](O)C[C@@H]12` [DEACETYLGEDUNIN], in that order: 5.14 µM and 3.29 µM.
For `CC(=O)O[C@@H]1C[C@H]2C(C)(C)C(=O)C=C[C@]2(C)[C@H]2CC[C@]3(C)C(=CC(=O)[C@H]3[C@@H]3COC(O)C3)[C@@]21C` (some centres undefined) [DESMETHYLLIMOCIN B], in that order: 4.8 µM and 2.59 µM.
As for `CC(=O)O[C@@H]1C[C@H]2C(C)(C)C(=O)C=C[C@]2(C)[C@H]2CC[C@@]3(C)[C@H](c4ccoc4)C(=O)[C@H]4O[C@]43[C@@]21C` [EPOXYAZADIRADIONE], the IC50 in the experiment on Plasmodium falciparum [1] is 3.3 µM; in the experiment with Plasmodium falciparum [2] it was 2.16 µM.
`CC(=O)O[C@@H]1C[C@H]2C(C)(C)C(=O)C=C[C@]2(C)[C@H]2CC[C@@]3(C)[C@H](c4ccoc4)OC(=O)[C@H]4O[C@]43[C@@]21C` [GEDUNIN] had an IC50 with Plasmodium falciparum [2] of 1.31 µM.
For `CC(=O)O[C@H]1CC(=O)C(C)(C)[C@@H]2C[C@@H](OC(C)=O)[C@@]3(C)C4=CC[C@@H]([C@@H]5COC(O)C5)[C@]4(C)CC[C@@H]3[C@@]12C` (some centres undefined) [NEEMFRUITIN A], the results for the IC50 with Plasmodium falciparum [1] and in the experiment with Plasmodium falciparum [2] were 2.82 µM and 1.74 µM, respectively.
For `CC(=O)O[C@H]1O[C@@H]([C@@H]2OC2(C)C)C[C@H]1[C@@H]1CC=C2[C@]3(C)[C@H](O)C[C@H]4C(C)(C)C(=O)C=C[C@]4(C)[C@H]3CC[C@]21C` [NEEMFRUITIN B], in that order: 9.49 µM and 9.98 µM.
For `CC(=O)O[C@@H]1C[C@H]2C(C)(C)C(=O)C=C[C@]2(C)[C@H]2CC[C@]3(C)C(=CC[C@H]3[C@H]3CO[C@@H]([C@H](O)C(C)(C)O)C3)[C@@]21C` [PROTOXYLOCARPIN G], in that order: 5 µM and 2.4 µM.
For the compound `CC(=O)O[C@@H]1C[C@H]2C(C)(C)C(=O)C=C[C@]2(C)[C@H]2CC[C@]3(C)C(=CC[C@H]3[C@H]3COC(O)(C(C)(C)O)[C@H](O)C3)[C@@]21C` (some centres undefined) [SPICATIN], the IC50 is 5.4 µM with Plasmodium falciparum [1] and 2.74 µM with Plasmodium falciparum [2].

The values are drawn from ChEMBL document CHEMBL1212893, “Antiplasmodial triterpenoids from the fruits of neem, Azadirachta indica” (J Nat Prod, 2010).
